Our source for the Control and inhibition values is ChEMBL document CHEMBL1129264, “Mercaptoacyl dipeptides as orally active dual inhibitors of angiotensin-converting enzyme and neutral endopeptidase” (1996).

Experiment [1] deals with Rattus norvegicus. The experiment can be described thus: Plasma ANF Concentration in the Conscious Rat at a dose of 13.1(po)mg/kg at 4 h. It counts as functional. The method, boiled down: (§1)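 Male Sprague-Dawley rats (275-390 g) received femoral artery and vein catheters under ketamine (150 mg/kg)/acepromazine and recovered for 24 h, tethered, before study conscious. ratANF(99-126) was infused at 450 ng/kg/min iv for 5 h. Baseline blood was drawn at 60 min into the infusion, then compound was given po.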

Experiment [2] concerns the target T1, Angiotensin-converting enzyme (Rattus norvegicus) (UniProt P47820).
T1 sequence (whole entry): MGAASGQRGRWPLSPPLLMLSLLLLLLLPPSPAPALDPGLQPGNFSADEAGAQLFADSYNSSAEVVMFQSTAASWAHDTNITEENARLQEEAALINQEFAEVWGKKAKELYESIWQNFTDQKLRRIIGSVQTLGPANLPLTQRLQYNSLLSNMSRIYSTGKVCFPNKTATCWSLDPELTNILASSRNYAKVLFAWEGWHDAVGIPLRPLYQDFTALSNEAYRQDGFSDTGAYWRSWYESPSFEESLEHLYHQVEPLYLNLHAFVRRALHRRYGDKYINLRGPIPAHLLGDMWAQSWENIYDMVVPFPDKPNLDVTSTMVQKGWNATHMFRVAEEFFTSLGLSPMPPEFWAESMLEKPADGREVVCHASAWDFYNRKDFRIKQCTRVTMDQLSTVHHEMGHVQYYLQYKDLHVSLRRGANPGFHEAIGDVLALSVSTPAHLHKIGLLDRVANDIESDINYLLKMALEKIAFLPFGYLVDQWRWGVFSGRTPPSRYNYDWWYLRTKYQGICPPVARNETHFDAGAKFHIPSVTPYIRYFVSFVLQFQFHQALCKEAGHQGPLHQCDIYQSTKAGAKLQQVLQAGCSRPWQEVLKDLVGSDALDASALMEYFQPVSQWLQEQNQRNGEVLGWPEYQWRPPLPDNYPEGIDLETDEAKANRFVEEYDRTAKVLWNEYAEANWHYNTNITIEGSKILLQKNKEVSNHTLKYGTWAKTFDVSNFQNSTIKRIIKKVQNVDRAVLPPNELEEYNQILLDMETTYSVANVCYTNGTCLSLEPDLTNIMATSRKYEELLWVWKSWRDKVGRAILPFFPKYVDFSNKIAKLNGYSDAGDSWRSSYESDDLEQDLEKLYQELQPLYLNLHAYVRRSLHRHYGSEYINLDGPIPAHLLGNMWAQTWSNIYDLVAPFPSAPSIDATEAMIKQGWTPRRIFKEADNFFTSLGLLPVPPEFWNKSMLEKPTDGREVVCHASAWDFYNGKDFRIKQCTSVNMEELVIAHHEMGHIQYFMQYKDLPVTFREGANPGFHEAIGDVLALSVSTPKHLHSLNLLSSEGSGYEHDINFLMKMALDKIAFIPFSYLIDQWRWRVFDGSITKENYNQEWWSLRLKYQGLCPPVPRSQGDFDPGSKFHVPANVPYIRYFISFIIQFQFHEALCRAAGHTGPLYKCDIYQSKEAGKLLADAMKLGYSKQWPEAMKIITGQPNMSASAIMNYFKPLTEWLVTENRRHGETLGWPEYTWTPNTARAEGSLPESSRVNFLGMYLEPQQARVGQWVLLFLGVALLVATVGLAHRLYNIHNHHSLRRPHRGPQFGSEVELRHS
Put plainly: Compound was tested for plasma inhibition of Angiotensin I converting enzyme activity in the conscious rat. Expressed as Inhibition of AI pressor response at 2 hr at a dose of 13.1 mg/kg po. The experiment is classed as organism-based. The arrangement: dose 13.1 mg/kg. The method in brief:
(§2)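 Male conscious normotensive Sprague-Dawley rats (275-390 g), given femoral arterial and venous catheters under methohexital sodium (75 mg/kg ip) anesthesia. Next day, pressor responses to three angiotensin-I challenges (300 ng/kg iv) recorded by direct arterial pressure. Compound then dosed orally, and AI challenge repeated at set times. Each post-dose response compared with the mean of the three baseline responses, giving % inhibition.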

In experiment [3] the test system is Rattus norvegicus. Put plainly: Plasma ANF Concentration in the Conscious Rat at a dose of 13.1(po)mg/kg at 0.5 h. It counts as functional. The method in brief: as §1
Experiment [4] deals with T1, Angiotensin-converting enzyme (Rattus norvegicus). Put plainly: Compound was tested for plasma inhibition of Angiotensin I converting enzyme activity in the conscious rat. Expressed as Inhibition of AI pressor response at 6 hr at a dose of 13.1 mg/kg po. The experiment is classed as organism-based. The arrangement: dose 13.1 mg/kg. The method in brief: (§3)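 Male conscious normotensive Sprague-Dawley rats (275-390 g), prepared under methohexital sodium (75 mg/kg ip) with femoral arterial and venous catheters. The next day, pressor responses to three angiotensin-I challenges (300 ng/kg iv) were recorded. Compound was then given orally and angiotensin-I challenges were repeated at set times. Percent inhibition is relative to the mean of the three baseline responses.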

The target is the same in experiment [5]. The experiment can be described thus: Compound was tested for plasma inhibition of Angiotensin I converting enzyme activity in the conscious rat. Expressed as Inhibition of AI pressor response at 4 hr at a dose of 13.1 mg/kg po. On the set-up: dose 13.1 mg/kg. It counts as organism-based. The method in brief:
as §3

For experiment [6] the target is unchanged. The experiment can be described thus: Compound was tested for plasma inhibition of Angiotensin I converting enzyme activity in the conscious rat. Expressed as Inhibition of AI pressor response at 1 hr at a dose of 13.1 mg/kg po. The experiment is classed as organism-based. The arrangement: dose 13.1 mg/kg. The method in brief: as §2
Experiment [7] concerns Rattus norvegicus. The experiment can be described thus: Plasma ANF Concentration in the Conscious Rat at a dose of 13.1(po)mg/kg at 2 h. It counts as functional. The method in brief:
as §1

In experiment [8] the test system is Rattus norvegicus. Put plainly: Plasma ANF Concentration in the Conscious Rat at a dose of 13.1(po)mg/kg at 1 h. The experiment is classed as functional. The method, boiled down: as §1
Experiment [9] concerns Rattus norvegicus. Put plainly: Plasma ANF Concentration in the Conscious Rat at a dose of 13.5(po)mg/kg at 0.5 h. It counts as functional. The method, boiled down: (§4)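 Male Sprague-Dawley rats (275-390 g), catheterized in femoral artery and vein under ketamine (150 mg/kg)/acepromazine, tethered and recovered 24 h, studied conscious. Continuous iv rat ANF(99-126) infusion at 450 ng/kg/min for 5 h; baseline blood at 60 min, then oral dosing, sampling at 30-240 min.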

The test system of experiment [10] is Rattus norvegicus. The experiment can be described thus: Plasma ANF Concentration in the Conscious Rat at a dose of 13.5(po)mg/kg at 1 h. It counts as functional. The method in brief: as §4
Experiment [11] relates to Rattus norvegicus. Put plainly: Plasma ANF Concentration in the Conscious Rat at a dose of 13.5(po)mg/kg at 4 h. It counts as functional. The method, boiled down: as §4
The target in experiment [12] is T1, Angiotensin-converting enzyme (Rattus norvegicus). Put plainly: Compound was tested for plasma inhibition of Angiotensin I converting enzyme activity in the conscious rat. Expressed as Inhibition of AI pressor response at 6 hr at a dose of 13.5 mg/kg po. The experiment is classed as organism-based. On the set-up: dose 13.5 mg/kg. The method, boiled down: as §3

Experiment [13] shares this target. The experiment can be described thus: Compound was tested for plasma inhibition of Angiotensin I converting enzyme activity in the conscious rat. Expressed as Inhibition of AI pressor response at 1 hr at a dose of 13.5 mg/kg po. It counts as organism-based. The arrangement: dose 13.5 mg/kg. The method in brief:
as §2

Experiment [14] has the same target. Put plainly: Compound was tested for plasma inhibition of Angiotensin I converting enzyme activity in the conscious rat. Expressed as Inhibition of AI pressor response at 2 hr at a dose of 13.5 mg/kg po. The experiment is classed as organism-based. On the set-up: dose 13.5 mg/kg. The method, boiled down: as §2
Experiment [15] relates to Rattus norvegicus. The experiment can be described thus: Plasma ANF Concentration in the Conscious Rat at a dose of 13.5(po)mg/kg at 2 h. It counts as functional. The method, boiled down: as §4
The target in experiment [16] is T1, Angiotensin-converting enzyme (Rattus norvegicus). Put plainly: Compound was tested for plasma inhibition of Angiotensin I converting enzyme activity in the conscious rat. Expressed as Inhibition of AI pressor response at 4 hr at a dose of 13.5 mg/kg po. The experiment is classed as organism-based. The arrangement: dose 13.5 mg/kg. The method in brief:
as §3

On to `COc1ccc(C[C@H](NC(=O)C2(NC(=O)[C@H](SC(C)=O)C(C)C)CCCC2)C(=O)OCc2ccccc2)cc1`, for which the Control in the experiment on Rattus norvegicus [1] worked out at 181%; in the experiment on Rattus norvegicus [3] it was 107%; in the experiment with Rattus norvegicus [7], 143%; in the experiment on Rattus norvegicus [8], 111%. For the same compound, the inhibition in experiment [2] is 84%; in [4], 64%; in [5] it was 81%; in [6], 85%.
As to `CCOC(=O)[C@H](Cc1ccc(OC(=O)COC)cc1)NC(=O)C1(NC(=O)[C@H](SC(C)=O)C(C)C)CCCC1`, the Control with Rattus norvegicus [9] was found to be 203%; in the experiment with Rattus norvegicus [10], 263%; in the experiment on Rattus norvegicus [11], 223%; in the experiment on Rattus norvegicus [15] it was 252%. In addition, the inhibition stood at 61% in experiment [12], 79% in experiment [13], 79% in experiment [14] and 70% in experiment [16].

Broadly, the inhibition is the relative decrease from the control value, in per cent. Higher therefore signals a strong effect.
